Source: ChEMBL document CHEMBL1649224, “Involvement of pmrAB and phoPQ in polymyxin B adaptation and inducible resistance in non-cystic fibrosis clinical isolates of Pseudomonas aeruginosa” (2009)
The source made the active and inactive calls. The calls are words filed in the database; no cut-off is given here.

What was measured:
Pseudomonas aeruginosa [1] = assay: Antibacterial activity against Pseudomonas aeruginosa isolate 9BR assessed as lowest concentration at which no growth observed after 48 hrs by broth microdilution method; assay type: functional, organism-based
Pseudomonas aeruginosa [2] = assay: Antibacterial activity against Pseudomonas aeruginosa isolate 19BR assessed as lowest concentration at which no growth observed after 48 hrs by broth microdilution method; assay type: functional, organism-based
Outline: (§1)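 Broth microdilution per CLSI M7-A6/M100-S15 in cation-adjusted Mueller-Hinton broth, 37°C, 48 h; polymyxin B 0.03 to 32 μg/ml, triplicate runs per isolate. Liberal MIC read as the lowest-concentration well without visible growth; skipped wells (isolated no-growth wells below wells with growth) noted.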

Pseudomonas aeruginosa [3] = assay: Antibacterial activity against Pseudomonas aeruginosa isolate 213BR assessed as lowest concentration at which no growth observed after 48 hrs by broth microdilution method; assay type: functional, organism-based; outline: as §1
Pseudomonas aeruginosa [4] = assay: Antibacterial activity against Pseudomonas aeruginosa isolate 9BR assessed as growth after the skipped wells was observed after 48 hrs by broth microdilution method; assay type: functional, organism-based
Pseudomonas aeruginosa [5] = assay: Antimicrobial activity against Pseudomonas aeruginosa isolate 19BR assessed as inhibition of growth at 2 ug/ml after 24 hrs; assay type: functional, organism-based
Outline: (§2)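 Growth curves run in triplicate: overnight cultures diluted 1:20 into cation-adjusted Mueller-Hinton broth with 0, 0.125 or 2 μg/ml polymyxin B; OD600 read every 20 min for 24 h.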

Pseudomonas aeruginosa [6] = assay: Antimicrobial activity against Pseudomonas aeruginosa isolate 213BR assessed as inhibition of growth at 2 ug/ml after 24 hrs; assay type: functional, organism-based; outline: as §2
Pseudomonas aeruginosa [7] = assay: Increase in arnB gene expression in compound-resistant Pseudomonas aeruginosa isolate 9BR by quantitative PCR analysis; assay type: functional, organism-based
Outline: (§3)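 Cells taken from MIC-plate wells at 0, 0.125 or 2 μg/ml polymyxin B, regrown in 10 ml CAMHB at the same level, shaken at 37°C to OD600 0.5. Total RNA (4 μg) reverse-transcribed; qPCR normalised to rpsL and expressed relative to PAO1 without polymyxin B. Triplicate cultures on separate days from individual MIC plates, each run at least in duplicate.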

Pseudomonas aeruginosa [8] = assay: Increase in PA4773 gene expression in compound-resistant Pseudomonas aeruginosa isolate 9BR by quantitative PCR analysis; assay type: functional, organism-based; outline: as §3
Pseudomonas aeruginosa [9] = assay: Effect on phoQ gene expression in Pseudomonas aeruginosa PAO1 at 2 ug/ml by quantitative PCR analysis; assay type: functional, organism-based
Outline: (§4)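 Cells from MIC plate wells regrown in cation-adjusted Mueller-Hinton broth with 0, 0.125 or 2 μg/ml polymyxin B at 37°C with shaking to OD600 0.5. Total RNA (4 μg) reverse-transcribed for qPCR of phoQ, arnB and PA4773, with rpsL as control. Expression is relative to untreated PAO1; triplicate biological repeats, each at least in duplicate.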

Pseudomonas aeruginosa [10] = assay: Effect on arnB gene expression in Pseudomonas aeruginosa PAO1 at 2 ug/ml by quantitative PCR analysis; assay type: functional, organism-based; outline: as §4
Pseudomonas aeruginosa [11] = assay: Effect on PA4773 gene expression in Pseudomonas aeruginosa PAO1 at 2 ug/ml by quantitative PCR analysis; assay type: functional, organism-based; outline: as §4
Pseudomonas aeruginosa [12] = assay: Increase in phoQ gene expression in Pseudomonas aeruginosa isolate 19BR at 2 ug/ml by quantitative PCR analysis; assay type: functional, organism-based; outline: as §4
Pseudomonas aeruginosa [13] = assay: Increase in arnB gene expression in Pseudomonas aeruginosa isolate 19BR at 2 ug/ml by quantitative PCR analysis; assay type: functional, organism-based; outline: as §4
Pseudomonas aeruginosa [14] = assay: Increase in PA4773 gene expression in Pseudomonas aeruginosa isolate 19BR at 2 ug/ml by quantitative PCR analysis; assay type: functional, organism-based; outline: as §4
Pseudomonas aeruginosa [15] = assay: Increase in phoQ gene expression in Pseudomonas aeruginosa isolate 213BR at 2 ug/ml by quantitative PCR analysis; assay type: functional, organism-based; outline: as §4
Pseudomonas aeruginosa [16] = assay: Increase in arnB gene expression in Pseudomonas aeruginosa isolate 213BR at 2 ug/ml by quantitative PCR analysis; assay type: functional, organism-based; outline: as §4
Pseudomonas aeruginosa [17] = assay: Increase in PA4773 gene expression in Pseudomonas aeruginosa isolate 213BR at 2 ug/ml by quantitative PCR analysis; assay type: functional, organism-based; outline: as §4
Pseudomonas aeruginosa [18] = assay: Antimicrobial activity against Pseudomonas aeruginosa PAO1 assessed as outer membrane permeabilization by fluorescence spectrophotometer using NPN fluorescent probe; assay type: functional, organism-based
Outline: (§5)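 Cells grown in cation-adjusted Mueller-Hinton broth with 0, 0.125 or 2 μg/ml polymyxin B (preincubation), subcultured 1:100 to mid-log, washed, resuspended to OD600 0.5 in 5 mM HEPES pH 7.2 with 5 μM CCCP. NPN 10 μM final added for baseline. Polymyxin B then added at 0.25–64 μg/ml final; fluorescence ex 350/em 420 nm.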

Pseudomonas aeruginosa [19] = assay: Antimicrobial activity against Pseudomonas aeruginosa isolate 19BR assessed as outer membrane permeabilization by fluorescence spectrophotometer using NPN fluorescent probe; assay type: functional, organism-based; outline: as §5
Pseudomonas aeruginosa [20] = assay: Antimicrobial activity against Pseudomonas aeruginosa isolate 9BR assessed as outer membrane permeabilization by fluorescence spectrophotometer using NPN fluorescent probe; assay type: functional, organism-based; outline: as §5
Pseudomonas aeruginosa [21] = assay: Antimicrobial activity against Pseudomonas aeruginosa PAO1 assessed as outer membrane permeabilization at 4 ug/ml by fluorescence spectrophotometer using NPN fluorescent probe; assay type: functional, organism-based; outline: as §5
Pseudomonas aeruginosa [22] = assay: Antimicrobial activity against Pseudomonas aeruginosa isolate 9BR assessed as outer membrane permeabilization at => […] ug/ml by fluorescence spectrophotometer using NPN fluorescent probe; assay type: functional, organism-based
Pseudomonas aeruginosa [23] = assay: Antimicrobial activity against Pseudomonas aeruginosa isolate 19BR assessed as outer membrane permeabilization at => 8 ug/ml by fluorescence spectrophotometer using NPN fluorescent probe; assay type: functional, organism-based; outline: as §5
Pseudomonas aeruginosa [24] = assay: Antimicrobial activity against Pseudomonas aeruginosa PAO1 assessed as outer membrane permeabilization at 0.125 ug/ml by fluorescence spectrophotometer using NPN fluorescent probe; assay type: functional, organism-based; outline: as §5
Pseudomonas aeruginosa [25] = assay: Antimicrobial activity against 2 ug/ml compound pretreated Pseudomonas aeruginosa isolate 9BR assessed as outer membrane permeabilization at 8 ug/ml by fluorescence spectrophotometer using NPN fluorescent probe; assay type: functional, organism-based; outline: as §5
Pseudomonas aeruginosa [26] = assay: Antimicrobial activity against 2 ug/ml compound pretreated Pseudomonas aeruginosa isolate 19BR assessed as outer membrane permeabilization at 8 ug/ml by fluorescence spectrophotometer using NPN fluorescent probe; assay type: functional, organism-based; outline: as §5
Pseudomonas aeruginosa [27] = assay: Antibacterial activity against Pseudomonas aeruginosa isolate 19BR assessed as growth after the skipped wells was observed after 48 hrs by broth microdilution method; assay type: functional, organism-based
Pseudomonas aeruginosa [28] = assay: Antibacterial activity against Pseudomonas aeruginosa isolate 213BR assessed as growth after the skipped wells was observed after 48 hrs by broth microdilution method; assay type: functional, organism-based
Pseudomonas aeruginosa [29] = assay: Antibacterial activity against Pseudomonas aeruginosa isolate 9BR by Etest; assay type: functional
Pseudomonas aeruginosa [30] = assay: Antibacterial activity against Pseudomonas aeruginosa isolate 19BR by Etest; assay type: functional
Pseudomonas aeruginosa [31] = assay: Antibacterial activity against Pseudomonas aeruginosa isolate 213BR by Etest; assay type: functional
Pseudomonas aeruginosa [32] = assay: Antimicrobial activity against Pseudomonas aeruginosa isolate 9BR assessed as inhibition of growth at 0.25 ug/ml after 24 hrs; assay type: functional, organism-based
Pseudomonas aeruginosa [33] = assay: Antibacterial activity against Pseudomonas aeruginosa isolate 9BR by Etest in presence of beta-lactamase inhibitor Tazobactam; assay type: functional
Pseudomonas aeruginosa [34] = assay: Antibacterial activity against Pseudomonas aeruginosa isolate 19BR by Etest in presence of beta-lactamase inhibitor Tazobactam; assay type: functional
Pseudomonas aeruginosa [35] = assay: Antibacterial activity against Pseudomonas aeruginosa isolate 213BR by Etest in presence of beta-lactamase inhibitor Tazobactam; assay type: functional

**Q.** POLYMYXIN B was tested. Which MIC (Pseudomonas aeruginosa [1]) did it give?
**A.** 64 µg/mL

**Q.** And the MIC (Pseudomonas aeruginosa [2])?
**A.** 0.25 µg/mL

**Q.** And the MIC (Pseudomonas aeruginosa [3])?
**A.** 0.5 µg/mL

**Q.** And the MIC (Pseudomonas aeruginosa [4])?
**A.** 64 µg/mL

**Q.** What about the TIME (Pseudomonas aeruginosa [5]) of the same compound?
**A.** 6 h

**Q.** And the TIME (Pseudomonas aeruginosa [6])?
**A.** 4 h

**Q.** And the Activity (Pseudomonas aeruginosa [7])?
**A.** Dose-dependent effect

**Q.** What about the Activity (Pseudomonas aeruginosa [8]) of the same compound?
**A.** Dose-dependent effect

**Q.** What about the Activity (Pseudomonas aeruginosa [9]) of the same compound?
**A.** inactive

**Q.** And the Activity (Pseudomonas aeruginosa [10])?
**A.** inactive

**Q.** What about the Activity (Pseudomonas aeruginosa [11]) of the same compound?
**A.** inactive

**Q.** And the Activity (Pseudomonas aeruginosa [12])?
**A.** Active

**Q.** And the Activity (Pseudomonas aeruginosa [13])?
**A.** Active

**Q.** What about the Activity (Pseudomonas aeruginosa [14]) of the same compound?
**A.** Active

**Q.** What about the Activity (Pseudomonas aeruginosa [15]) of the same compound?
**A.** Active

**Q.** And the Activity (Pseudomonas aeruginosa [16])?
**A.** Active

**Q.** And the Activity (Pseudomonas aeruginosa [17])?
**A.** Active

**Q.** And the Activity (Pseudomonas aeruginosa [18])?
**A.** Dose-dependent effect

**Q.** And the Activity (Pseudomonas aeruginosa [19])?
**A.** Dose-dependent effect

**Q.** What about the Activity (Pseudomonas aeruginosa [20]) of the same compound?
**A.** Dose-dependent effect

**Q.** What about the Activity (Pseudomonas aeruginosa [21]) of the same compound?
**A.** Active

**Q.** What about the Activity (Pseudomonas aeruginosa [22]) of the same compound?
**A.** Active

**Q.** What about the Activity (Pseudomonas aeruginosa [23]) of the same compound?
**A.** Active

**Q.** And the Activity (Pseudomonas aeruginosa [24])?
**A.** Active

**Q.** What about the Activity (Pseudomonas aeruginosa [25]) of the same compound?
**A.** inactive

**Q.** And the Activity (Pseudomonas aeruginosa [26])?
**A.** inactive

**Q.** What about the MIC (Pseudomonas aeruginosa [27]) of the same compound?
**A.** 8 µg/mL

**Q.** And the MIC (Pseudomonas aeruginosa [28])?
**A.** 8 µg/mL

**Q.** What about the MIC (Pseudomonas aeruginosa [29]) of the same compound?
**A.** 4 µg/mL

**Q.** And the MIC (Pseudomonas aeruginosa [30])?
**A.** 1.5 µg/mL

**Q.** And the MIC (Pseudomonas aeruginosa [31])?
**A.** 1.5 µg/mL

**Q.** What about the inhibition (Pseudomonas aeruginosa [32]) of the same compound?
**A.** inactive

**Q.** How did the MIC (Pseudomonas aeruginosa [29]) turn out when `C[C@@H](O)[C@H]1C(=O)N2C(C(=O)O)=C(S[C@@H]3CN[C@H](C(=O)N(C)C)C3)[C@H](C)[C@H]12` [MEROPENEM] was run?
**A.** > 32 µg/mL

**Q.** What about the MIC (Pseudomonas aeruginosa [30]) of the same compound?
**A.** > 32 µg/mL

**Q.** What about the MIC (Pseudomonas aeruginosa [31]) of the same compound?
**A.** > 32 µg/mL

**Q.** COLISTIN was tested. Which MIC (Pseudomonas aeruginosa [1]) did it give?
**A.** 32 µg/mL

**Q.** What about the MIC (Pseudomonas aeruginosa [2]) of the same compound?
**A.** 4 µg/mL

**Q.** What about the MIC (Pseudomonas aeruginosa [3]) of the same compound?
**A.** 2 µg/mL

**Q.** And the MIC (Pseudomonas aeruginosa [4])?
**A.** 32 µg/mL

**Q.** And the MIC (Pseudomonas aeruginosa [27])?
**A.** 4 µg/mL

**Q.** What about the MIC (Pseudomonas aeruginosa [28]) of the same compound?
**A.** 32 µg/mL

**Q.** `CO/N=C(\C(=O)N[C@@H]1C(=O)N2C(C(=O)[O-])=C(C[N+]3(C)CCCC3)CS[C@H]12)c1csc(N)n1` [CEFEPIME] was tested. Which MIC (Pseudomonas aeruginosa [29]) did it give?
**A.** > 256 µg/mL

**Q.** What about the MIC (Pseudomonas aeruginosa [30]) of the same compound?
**A.** > 256 µg/mL

**Q.** And the MIC (Pseudomonas aeruginosa [31])?
**A.** > 256 µg/mL

**Q.** How did the MIC (Pseudomonas aeruginosa [29]) turn out when `CC(C)(O/N=C(\C(=O)N[C@@H]1C(=O)N2C(C(=O)[O-])=C(C[n+]3ccccc3)CS[C@H]12)c1csc(N)n1)C(=O)O` [CEFTAZIDIME] was run?
**A.** > 256 µg/mL

**Q.** And the MIC (Pseudomonas aeruginosa [30])?
**A.** > 256 µg/mL

**Q.** And the MIC (Pseudomonas aeruginosa [31])?
**A.** > 256 µg/mL

**Q.** With `CCN1CCN(C(=O)N[C@@H](C(=O)N[C@@H]2C(=O)N3[C@@H]2SC(C)(C)[C@@H]3C(=O)O)c2ccccc2)C(=O)C1=O` [PIPERACILLIN] as the compound, how does the MIC (Pseudomonas aeruginosa [33]) read?
**A.** 96 µg/mL

**Q.** And the MIC (Pseudomonas aeruginosa [34])?
**A.** 64 µg/mL

**Q.** What about the MIC (Pseudomonas aeruginosa [35]) of the same compound?
**A.** 96 µg/mL

**Q.** With `O=C(O)c1cn(C2CC2)c2cc(N3CCNCC3)c(F)cc2c1=O` [CIPROFLOXACIN] as the compound, how does the MIC (Pseudomonas aeruginosa [29]) read?
**A.** > 32 µg/mL

**Q.** What about the MIC (Pseudomonas aeruginosa [30]) of the same compound?
**A.** > 32 µg/mL

**Q.** What about the MIC (Pseudomonas aeruginosa [31]) of the same compound?
**A.** > 32 µg/mL
